Screens from PubChem BioAssay.
procasp3 activ = procaspase-3 (human) activation | recombinant procaspase-3 D3A, Ac-DEVD-pNA absorbance 405 nm | activation, % at 8.5 µM | P42574 | 330,000 compounds, 0.11% hits;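 active = activation above the mean of all tested compounds plus 3 SD, cut at about 21% in these data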;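 also: 0% = DMSO alone and 100% = DMSO wells spiked with extra 5 µM PC-3 D3A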
Target sequence (P42574 whole entry D9A/D28A/D175A): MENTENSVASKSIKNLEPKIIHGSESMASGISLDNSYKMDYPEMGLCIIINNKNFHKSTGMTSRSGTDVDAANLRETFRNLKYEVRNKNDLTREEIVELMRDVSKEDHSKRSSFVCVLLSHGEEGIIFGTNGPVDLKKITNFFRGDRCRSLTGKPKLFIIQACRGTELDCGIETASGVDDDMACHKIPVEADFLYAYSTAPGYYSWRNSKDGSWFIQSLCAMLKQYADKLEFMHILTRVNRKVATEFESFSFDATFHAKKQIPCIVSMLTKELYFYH
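Compound: 8.5 µM single point, 0.8% DMSO / Material: Autoprocessing-dead procaspase-3 D3A mutant enzyme / Timing: 1 h preincubation plus 2 h reaction at 25 °C / Medium: Zinc-free HEPES/NaCl buffer with 0.01% Triton X-100 at pH 7.4 / Technique: 405 nm absorbance of p-nitroaniline, reads at 0 and 120 min / Repeats: one well per compound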
procasp7 counter = counter-screen for procaspase-3 activators: activators of human procaspase-7. P55210. recombinant procaspase-7, Ac-DEVD-pNA absorbance 405 nm; D23A/D198A/D206A triple mutant, cannot self-cleave; scale: DMSO 0, 5 µM enzyme 100. activation, % at 8.5 µM. 330,000 compounds, 0.093% hits. AID 463210;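 active = percent activation above the screen-wide mean plus 3 SD, cut at about 25% in these data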
Target sequence (P55210 whole entry D23A/D198A/D206A): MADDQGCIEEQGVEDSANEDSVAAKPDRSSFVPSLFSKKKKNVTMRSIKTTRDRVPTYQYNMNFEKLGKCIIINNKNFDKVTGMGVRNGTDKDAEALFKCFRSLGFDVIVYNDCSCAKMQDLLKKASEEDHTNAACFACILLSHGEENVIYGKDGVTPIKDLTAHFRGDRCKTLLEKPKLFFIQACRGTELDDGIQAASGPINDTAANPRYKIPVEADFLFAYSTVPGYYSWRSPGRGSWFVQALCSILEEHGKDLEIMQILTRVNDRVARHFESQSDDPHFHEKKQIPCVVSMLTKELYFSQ
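Assay system: Uncleavable procaspase-7 mutant enzyme | Input: 2 µM procaspase-7 mutant as dispensed | Timing: 1 h compound preincubation, 2 h substrate cleavage, 25 °C | Repeats: One well per compound | Control set: DMSO wells as 0%, DMSO with 5 µM added PC-7 as 100% | Technique: Epi-absorbance of released pNA at 405 nm, two timepoints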
ARFGAP1 inh = inhibits rat ARF GTPase activating protein 1; Q62848; Arfgap1-stimulated ARF1 GTP hydrolysis, GDP FP detection; inhibition, % at 16.5 µM; 360,000 compounds, 0.26% hits;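 active = inhibition above a per-plate limit, mean inhibition of low control wells plus 3 SD, cut at about 25% in these data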;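 also: 0% = DMSO wells with enzyme and 100% = wells lacking Arfgap1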
Target sequence (Q62848 1-136 limits assumed): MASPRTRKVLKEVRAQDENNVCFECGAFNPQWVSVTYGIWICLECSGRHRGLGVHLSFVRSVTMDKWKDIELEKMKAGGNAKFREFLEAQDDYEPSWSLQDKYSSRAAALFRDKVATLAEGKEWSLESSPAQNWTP
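Material: rat Arfgap1 catalytic domain, aa 1-136; also added: human ARF1(Δ1-17)-GTP substrate; compound dosing: one concentration, 16.5 µM, DMSO 1.26%; incubation: GTP hydrolysis reaction 2 h at 25 °C; measured by: Tracer-displacement fluorescence polarization with EDTA stop, 620/688 nm; evaluation: % inhibition from polarization; repeats: one replicate per compound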
ASAP1 inh = inhibitors of human ASAP1 ArfGAP activity | 360,000 compounds, 0.19% hits | inhibition, % at 16.5 µM | ASAP1-stimulated ARF1 GTP hydrolysis, GDP FP detection | Q9ULH1; in the data active = inhibition above about 25%;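 also: 0% = vehicle with enzyme and substrate and 100% = no enzyme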
Yeast superoxide = yeast age-related superoxide inhibition as caloric restriction mimetic | S. cerevisiae aged cells, superoxide DHE fluorescence; active compounds read low | superoxide response (% of plate mean), % at 10 µM | 330,000 compounds, 0.18% hits | AID 2690;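 active = superoxide response under a set limit, about three screen SD below normal, cut at about 65% in these data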;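 also: yeast aged for seven days with compound at 30 °C before DHE staining; 100% = average MFI of all compound-treated wells on the plate with controls excluded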
LANA-H2A inh = blocks KSHV LANA binding to histone H2A/H2B; inhibition, % (concentration not given with the values); Q9QR71; cell-free LANA-H2A/H2B peptide, fluorescence polarization; 320,000 compounds, 0.6% hits; in the data active = inhibition mostly above about 10%, no sharp cut-off; inactive = mostly below about 6.7%
The depositor's hits bear a star; · = no result given; + = active, no number; ! = a repeat was not active. Only some compounds are listed: those with a hit (about 1.2% of all), similar ones and a draw of the others.

SMILES | procasp3 activ | procasp7 counter | ARFGAP1 inh | ASAP1 inh | Yeast superoxide | LANA-H2A inh
O=C(COC(=O)COc1ccc(Cl)cc1Br)NC1CCCCCC1 | 8 | -2 | 8 | 6 | 124 | -4
CC1(C)C(C#N)=C(N)OC2=C1C(=O)CCC2 | -1 | -6 | 19 | 1 | 103 | 18*
CCCNC(=O)C1CCN(S(=O)(=O)c2ccc3[nH]c(=O)ccc3c2)CC1 | -11 | 0 | 11 | 3 | 100 | 20*
COc1cc2c(cc1OC)C(c1cccc(C)c1)CC(=O)N2 (stereo not drawn) | 0 | 0 | -5 | 4 | 123 | 47*
Cc1ccc(C)c(NC(=O)CN(C)C(=O)c2cc3ccccc3oc2=O)c1 | 11 | 5 | -10 | 3 | 82 | 12
CCC(C)NCCOc1ccc(C(C)(C)c2ccccc2)cc1 (stereo not drawn) | 2 | -5 | 4 | -4 | 113 | 14*
OCCNCC(O)CN1c2ccccc2Sc2ccccc21 (stereo not drawn) | · | · | 1 | -9 | 96 | -3
CN(c1ccccc1)S(=O)(=O)c1cccc(C(=O)Nc2nn[nH]n2)c1 | -6 | -12 | 6 | -12 | 87 | 3
CCC1=Nc2cc(C(=O)NCCN3CCOCC3)ccc2Sc2ccc(C)cc21 | 4 | -9 | 2 | 9 | 93 | 5.1*
CCOC(=O)c1c(=O)n(O)c2ccc(OC)cc2[n+]1[O-] | -26 | -16 | -3 | -12 | 113 | 82*
CC1(C)O[C@@H]2C[C@H]3[C@@H]4C[C@H](F)C5=CC(=O)C=C[C@]5(C)[C@@]4(F)[C@@H](O)C[C@]3(C)[C@]2(C(=O)CO)O1 | 3 | 2 | 4 | -1 | 103 | 34*!
COC(=O)c1cc(NC(=O)c2ccc([N+](=O)[O-])cc2)c(=O)oc1C | -2 | -2 | 4 | 10 | 98 | 13*
COc1ccccc1Nc1nc(-c2sc(NC(=O)C(C)(C)C)nc2C)cs1 | -6 | -14 | 14 | -14 | 103 | -3
Cc1ccc(NC(=O)C(c2ccccc2)N(C)C)cc1Cl (stereo not drawn) | 3 | -1 | · | · | 107 | 12*
Cc1csc(NC(=O)c2nn(C)c(C)c2[N+](=O)[O-])n1 | -8 | 4 | -2 | -4 | 95 | -3
Cc1ccccc1CS(=O)(=O)Cc1ccc(C(=O)NCCc2ccccc2)o1 | 1 | -5 | 16 | 7 | 101 | 15*
COc1ccc(NC(=O)COC(=O)CCC(=O)c2cccs2)cc1OC | 1 | -6 | 5 | 4 | 95 | 23*
Oc1ccc2nnc3c(Br)cnn3c2c1 | 4 | 1 | -10 | 10 | 105 | 19*
C/C(=N/NC(=O)c1ccc(C)s1)c1cccc(NC(=O)COc2ccc(Cl)cc2Cl)c1 | -1 | 8 | 9 | 11 | 83 | 2
O=C1c2cccc3c(O)ccc(c23)C(=O)N1c1ccc(Cl)cc1 | -13 | -3 | -4 | 6 | 116 | 23*
CCc1ccc(C(=O)C(C)OC(=O)c2nc3nc(C)cc(C)n3n2)cc1 (stereo not drawn) | 5 | 5 | 23 | 2 | 99 | -2
CCCCS(=O)(=O)N1CCCc2nc(-c3ccc(F)cc3)ccc21 | · | · | -3 | 0 | · | ·
O=C(Cc1ccccc1F)NNC(=O)c1ccncc1 | -8 | 5 | 2 | -7 | 97 | -1
C=CCn1cnnc1SCC(=O)N(C)CC1COc2ccccc2O1 (stereo not drawn) | 8 | 6 | -4 | -4 | 85 | 4
COc1ccccc1CNC(=O)C(Cc1c[nH]c2ccccc12)NC(=O)OCc1ccccc1 (stereo not drawn) | -7 | 10 | 3 | 4 | 99 | -8
SMILES | procasp3 activ | procasp7 counter | ARFGAP1 inh | ASAP1 inh | Yeast superoxide | LANA-H2A inh
CN1CCCCC(NC(=O)c2ccc(F)cc2)C1=O (stereo not drawn) | · | · | 7 | -12 | · | ·
O=C(N/N=C1\C(=O)c2cccc3cccc1c23)c1ccc(O)cc1 | -1 | 3 | 7 | 8 | 102 | +
COc1ccc(N2C(=O)[C@H]3[C@@H](C2=O)C2c4ccccc4C=NN2[C@H]3C(=O)C(C)(C)C)cc1 (stereo partly drawn) | 4 | 1 | 4 | 6 | 102 | 0
COc1ccc(CCN=C(N)NS(=O)(=O)c2ccc(F)cc2)cc1OC | 7 | 0 | -4 | -6 | 101 | 26*
Cc1cc(C)n2nc(C)c(-c3ccccc3)c2n1 | 0 | 2 | 7 | 7 | 104 | -1
COc1ccc(-c2sc3cc(OC)c(OC)cc3c2-c2ccc(O)cc2)cc1 | 3 | 0 | 21 | 11 | 106 | +
COc1cccc(C(=O)N[C@H](C(=O)N2CCC[C@H]2C(=O)NCc2ccccc2)C(C)C)c1 | · | · | 7 | 1 | · | ·
O=C1CC(c2ccc(F)cc2)CC(O)=C1C=NCCN1CCNCC1 (stereo not drawn) | 9 | 11 | -10 | 0 | 119 | 17*
O=C(N/N=C/c1cccc(F)c1)c1c(O)c2ccccc2[nH]c1=O | -18 | -5 | 1 | 1 | 85 | +
CC(C)CC(NC(=O)C(NC(=O)OC(C)(C)C)C(C)C)C(=O)NC(CCC(=O)OCc1ccccc1)C(N)=O (stereo not drawn) | 4 | 1 | 9 | -1 | 126 | 21*!
O=S(=O)(Nc1cc2nc3ccccc3nc2n1Cc1ccccc1)c1ccc(Cl)cc1 | -16 | -22 | -14 | -8 | 120 | +
COc1ccc([N+](=O)[O-])cc1N(CC(=O)NCCCOC(C)C)S(C)(=O)=O | 9 | -3 | -5 | -2 | 97 | 3
CCN(CC)C(=O)c1ccc(NS(=O)(=O)c2ccccc2)cc1 | 4 | 2 | 1 | -2 | 89 | 7
COc1ccc(CCNC(=O)c2cc3c(=O)n(C)c4ccccc4c3n2C)c(OC)c1 | -2 | -2 | -2 | -19 | 61* | 0
CCn1ccnc1CN(C)Cc1cn(-c2ccc(C)cc2)nc1-c1ccc(F)cc1 | -4 | 4 | 8 | -14 | 90 | 2
Cc1cc(-c2n[nH]c(=S)n2/N=C/c2cccc(O)c2)n[nH]1 | -3 | 4 | 7 | 3 | 65* | 4
CCN(CC)C(=O)c1ccc2nc3ccccc3nc2c1 | -3 | 7 | -4 | 3 | 37* | 1
Cc1nn(Cc2ccccc2)c(Cl)c1/C=C/C(=O)OCC(=O)N(C)C1CCS(=O)(=O)C1 (stereo not drawn) | 10 | 6 | 3 | 5 | 101 | 3
COc1ccc(/C=C/C(=O)Nc2cccnc2Cl)cc1 | -11 | -6 | -1 | -19 | 112 | 2
